Shown is part of a subset that was picked to be rich in hits.
H69AR growth 86K – blocks growth of human H69AR lung tumor cells. H69AR lung tumor viability, ATP luminescence, 72 h; active compounds read low. viability, % at 10 µM. hit rate 6% among 85,000. AID 598;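 active = viability at or below 40%; inactive = viability above 40%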;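 also: multidrug resistant small cell line overexpressing MRP-1 efflux transporter; 100% = mean luminescence of untreated control wells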
HCT116 bCat-KO – beta-catenin-lacking colon tumor cell growth suppression | HCT116 beta-catenin knockout viability, CellTiter-Glo, 60 h; active compounds read low | viability, % at 10 µM | hit rate 1.5% among 140,000 | AID 818;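 active = viability at or under a set limit, the compound median less 4 SD, cut at about 6% in these data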;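 also: 0% = Hyamine 1622 control at 20 µM and 100% = untreated cell control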
Candida biofilm – kills Candida albicans biofilms; C. albicans biofilm + clotrimazole, Alamar Blue; inhibition, % at 6 µM; hit rate 0.14% among 85,000; AID 834;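 active = inhibition above 20%; inactive = inhibition below 20%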;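 also: preformed 24 hr biofilms exposed to compound for 48 hr; 0% = biofilm without compound and 100% = blank killed by clotrimazole plus chlorhexidine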
Lung fibro prol – blocks proliferation of human lung fibroblasts; LL 47 human lung fibroblast viability, ATP luminescence; active compounds read low; viability, % at 10 µM; hit rate 1.1% among 85,000;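 active = viability at or below 50% in the single dose screen; inactive = viability above 50%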;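 also: compound exposure lasted 72 h before the ATP readout; 100% = median luminescence of untreated cell-only wells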
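Material: human lung fibroblast line LL 47, low passage; Evaluation: viability percentage against median untreated-cell control; Buffer or medium: 15% FBS in IMEM; Incubation: 72 h compound exposure at 37 °C after overnight plating; Dosing: 0.1% DMSO in all compound wells; Measured by: CellTiter-Glo luminescence.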
PTEN del growth – PTEN-deleted cell growth suppression; HCT116 PTEN-null viability, CellTiter-Glo, 60 h; active compounds read low; viability, % at 10 µM; hit rate 1.2% among 140,000; AID 827;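 active = viability at or below a set limit, 4 SD under the median of all tested compounds, cut at about 3.7% in these data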;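 also: PTEN knockout HCT116 line with beta catenin targeted HCT116 as companion control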
HUVEC inhibit – inhibitors of human endothelial cell proliferation; HUVEC proliferation, CellTiter-Glo luminescence, 72 h; active compounds read low; viability, % at 10 µM (by protocol); hit rate 1.1% among 86,000;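 active = viability at or below 30%; inactive = viability above 30%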;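 also: 100% = median luminescence of DMSO-only cell control wells on each plate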
An asterisk follows results filed as active; / = not tested or not shown.

SMILES	H69AR growth 86K	HCT116 bCat-KO	Candida biofilm	Lung fibro prol	PTEN del growth	HUVEC inhibit
c1ccc(-c2nc(N3CCOCC3)c3ccccc3n2)nc1	26*	7	11	86	3.3*	89
O=C(c1ccc2c(=O)n(Cc3ccc4c(c3)OCO4)c(=S)[nH]c2c1)N1CCCCC1	35*	80	11	93	65	73
COc1cc2c(cc1OC)CN(c1ccc(-c3ccccc3OC)nn1)CC2	51	2.7*	1	56	7	53
COc1cc(OC)cc(C(=O)Nn2cc(C(=O)Nc3c(F)cccc3F)c3ccccc3c2=O)c1	/	83	/	/	82	/
COC(=O)c1[nH]c2ccccc2c1NC(=O)CN1CCN(C(=O)c2ccco2)CC1	18*	92	-3	95	93	95
O=C1CN(C(=O)COC(=O)C2=COCCO2)c2ccccc2N1	112	103	4	93	99	96
COc1cccc(C2=CC(c3ccc(C)cc3)n3ncnc3N2)c1 (stereo not given)	78	83	10	92	103	79
O=C(NCc1ccccc1)c1ccc(C(=O)N(C2CCCCC2)C2CCCCC2)cc1	71	78	76*	98	79	86
CCOC(=O)C(C)Sc1cc(CS(=O)(=O)c2ccccc2)nc(-c2ccccc2)n1 (stereo not given)	/	95	/	/	82	/
CCOC(=O)c1cccc2c1-c1ccccc1/C2=N/O	28*	100	3	89	95	14*
COc1cccc(C(=O)Oc2c(CN3CCOCC3)cc(Cl)c3cccnc23)c1	1.5*	1.6*	-2	6.5*	1.4*	72
Cc1noc(C)c1CSc1nc2ccccc2c(=O)n1-c1ccc(F)cc1F	23*	22	10	61	20	51
CCOc1ccc(OCc2cccc(C(=O)Nc3ccc(CN4CCCCC4)cc3)c2)cc1	/	1.5*	/	/	1.9*	/
COC(=O)[C@@]1(Cc2ccc(F)cc2)[C@H]2c3cc(C(=O)N(C)C)n(C[C@H](O)CO)c3C[C@H]2CN1C(=O)c1ccccc1	/	84	/	/	90	/
O=C(Nc1ccc(N2CCOCC2)c(Cl)c1)c1ccc(Br)o1	20*	109	6	107	100	81
C=CCOc1ccccc1/C=c1\sc2nc(=O)c(C)nn2c1=O	33*	78	3	98	74	90
O=C(CNc1ccccc1)N/N=C/c1ccc2c(c1)OCCO2	/	94	/	/	81	/
CCN(CC)C(=O)CC(c1ccc(F)cc1)c1ccc(OC(C)C)cc1 (stereo not given)	/	70	/	/	72	/
O=c1c2c(nc3cc(-c4ccc(Cl)cc4)[nH]n13)CCS2	/	91	/	/	85	/
COc1ccccc1N1CCN(C(=O)c2ccoc2C)CC1	95	93	5	96	92	92
C[C@]12CC[C@@H]3c4ccc(O)cc4CC[C@H]3[C@@H]1CC[C@@H]2O	27*	68	6	88	70	35
CCOC(=O)c1nnc(-c2cccs2)nc1Oc1ccc(Cl)cc1	52	94	-1	94	110	76
O=C(NCCCN1CCOCC1)C(=O)N/N=C/c1c2ccccc2cc2ccccc12	/	1.6*	/	/	2.2*	/
CCOC(=O)C1=C(C)n2c(s/c(=C/c3cccc([N+](=O)[O-])c3)c2=O)=NC1c1ccc(O)c(OC)c1 (stereo not given)	3.2*	1.9*	7	17*	7	7.4*
NC(=O)c1ccccc1N/C=C/C(=O)c1ccc(Cl)cc1	74	48	7	79	49	73
SMILES	H69AR growth 86K	HCT116 bCat-KO	Candida biofilm	Lung fibro prol	PTEN del growth	HUVEC inhibit
CC(C)CCn1cnc2c(c1=O)c1nc3ccccc3nc1n2Cc1ccc2c(c1)OCO2	30*	79	1	88	80	86
O=C1c2cccc3cccc(c23)C(=O)N1CCN1CCN(CC(O)COc2ccc3ccccc3c2)CC1 (stereo not given)	/	1.5*	/	/	1.2*	/
N#CC1=C(N)Oc2cc(N)ccc2C1c1ccc(F)cc1 (stereo not given)	14*	72	6	91	64	63
CCCc1nc2ccccc2c(=O)n1/N=C/c1c(C)[nH]n(-c2ccc(C)cc2)c1=O	27*	39	8	88	50	64
Cc1sc2nc3ccc(NCc4ccco4)nn3c(=O)c2c1C	/	27	/	/	18	/
CCN(CC)c1ccc(C2Nc3cccc4cccc(c34)N2)c(O)c1	19*	/	9	97	/	74
O=C(COc1ccc(S(=O)(=O)N2CCOCC2)cc1)Nc1ccc2c(c1)OCCO2	/	100	9	92	96	94
COc1cccc(C2=CC(c3ccc(OC)c(OC)c3OC)n3nnnc3N2)c1 (stereo not given)	7.6*	16	9	79	17	85
COc1cc(NS(=O)(=O)c2ccc(OC)c(C)c2C)c(OC)cc1Cl	22*	11	11	96	10	58
COc1ccc(NC(=O)CCC2CCCCC2)cc1S(=O)(=O)N1CCCCC1	/	45	/	/	42	/
C/C(=N\NC(=O)c1ccccc1C)c1cccc([N+](=O)[O-])c1	/	102	/	/	102	/
Cc1ccccc1-n1c(-c2ccc(Cl)cc2)cnc1SCC(=O)NC1CCS(=O)(=O)C1 (stereo not given)	/	76	/	/	76	/
O=C1c2oc3ccc(Cl)cc3c(=O)c2C(c2cccc(Br)c2)N1CCO (stereo not given)	26*	60	2	103	61	109
O=C(Nc1ccccc1)c1cccc(-c2nnc(-c3ccccc3)o2)c1	26*	96	-5	94	89	19*
COC(=O)Cc1ccc(NC(=S)N2CCN(c3ccc(F)cc3)CC2)cc1	/	91	/	/	85	/
CCC(C(=O)O/N=C(\N)c1cccc(C)c1)c1ccccc1 (stereo not given)	7.9*	64	-1	82	66	89
Cc1ccc(-n2nc3ccc(NC(=S)NC(=O)/C=C/c4ccco4)cc3n2)cc1	/	77	/	/	60	/
COc1ccc(CNC(=O)CNS(=O)(=O)c2ccc(Cl)cc2)cc1	/	93	/	/	99	/
O=C(CSc1ccccn1)Nc1ccccc1F	/	96	/	/	104	/
Cc1ccc(/C(=N\O)c2oc3c(C)c4oc(=O)cc(C)c4cc3c2C)cc1	89	2.0*	/	93	2.6*	51
S=C(Nc1ccccc1)Nc1ccc(OCc2ccc(Cl)cc2Cl)cc1	/	86	/	/	78	/
O=C(O)CCC(=O)Nc1ccccc1C(=O)NCc1ccccc1	/	99	/	/	100	/
CCCCOc1ccc(/C=C/C(=O)OCC(=O)NC(=O)NCC(C)C)cc1OCC	/	96	/	/	95	/
Cc1ccc(-c2nc3ccccc3n3c(C)nnc23)cc1	/	77	/	/	78	/
CC(C)CNC(=O)c1ccccc1NC(=O)CN(c1ccc2c(c1)OCCO2)S(C)(=O)=O	78	79	6	96	76	106
SMILES	H69AR growth 86K	HCT116 bCat-KO	Candida biofilm	Lung fibro prol	PTEN del growth	HUVEC inhibit
COc1ccc(C(c2nnnn2C(C)(C)C)N2CCN(c3nc4ccccc4s3)CC2)cc1 (stereo not given)	83	77	/	100	72	96
COc1ccc(/C=N/NC(=O)c2ccc3ccccc3c2)cc1OS(=O)(=O)c1ccc(NC(C)=O)cc1	/	14	/	/	14	/
Cc1ccc(S(=O)(=O)NC(=O)c2cc(C)n(-c3ccc(N(C)C)cc3)c2C)cc1	/	94	/	/	90	/
COc1ccc(C2=Nn3c(nnc3-c3ccco3)SC2)cc1	20*	73	11	78	59	66
CCCn1cc(SCC(=O)NCc2ccco2)c2ccccc21	100	87	-5	98	93	88
O=S(=O)(c1ccc(Oc2ncnc3scc(-c4ccccc4)c23)cc1)N1CCOCC1	37*	54	9	88	42	86

Assay outcomes: PubChem, several laboratories
